Entries after “also recorded” stand apart in the source; their conditions may differ. Where two headings read alike, the source gives them in different places.

Here are results for eleven molecules from article PMC8606101 (The Biochemical journal, 2017).

Assay [1] deals with T1, ADAM9 (Mus musculus, UniProt Q61072).
T1 sequence (Q61072 30-845): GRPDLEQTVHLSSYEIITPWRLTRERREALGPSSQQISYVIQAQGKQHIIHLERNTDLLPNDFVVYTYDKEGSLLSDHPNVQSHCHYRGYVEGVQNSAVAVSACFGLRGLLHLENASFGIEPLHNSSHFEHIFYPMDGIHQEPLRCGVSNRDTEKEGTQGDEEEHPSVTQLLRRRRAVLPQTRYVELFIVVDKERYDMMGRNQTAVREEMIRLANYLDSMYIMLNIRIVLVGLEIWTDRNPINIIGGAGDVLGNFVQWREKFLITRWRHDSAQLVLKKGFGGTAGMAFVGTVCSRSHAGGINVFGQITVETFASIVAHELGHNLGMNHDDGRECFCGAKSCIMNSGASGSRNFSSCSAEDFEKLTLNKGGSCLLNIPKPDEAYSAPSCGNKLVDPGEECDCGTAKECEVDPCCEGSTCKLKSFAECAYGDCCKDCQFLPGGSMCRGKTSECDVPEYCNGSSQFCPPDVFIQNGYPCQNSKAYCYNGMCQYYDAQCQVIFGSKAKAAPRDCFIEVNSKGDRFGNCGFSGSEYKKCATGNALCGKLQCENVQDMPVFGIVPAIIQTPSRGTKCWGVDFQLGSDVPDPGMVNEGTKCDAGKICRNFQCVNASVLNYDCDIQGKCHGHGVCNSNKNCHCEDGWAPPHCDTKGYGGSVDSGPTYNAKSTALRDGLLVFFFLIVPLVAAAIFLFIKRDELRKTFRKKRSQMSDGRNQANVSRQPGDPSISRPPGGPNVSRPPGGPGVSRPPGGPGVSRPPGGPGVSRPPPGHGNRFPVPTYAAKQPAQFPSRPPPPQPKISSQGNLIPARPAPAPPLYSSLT
In kind it is cell-based. The following applies: for stimulation of ADAM9-dependent shedding of EphB4-AP: 20 ng/ml PMA, 100 μM PV or 2.5 μM IO, 30 minutes; for dose dependence of inhibition of ADAM9-dependent release of EphB4-AP: titration.

Assay [2] has as its system EphB4-AP background shedding. The assay can be described thus: Basal/background EphB4-AP shedding in cells expressing inactive ADAM9 E>A. It counts as cell-based, mouse. The note with it: for effect on EphB4-AP shedding in the absence of active A9 (EA9 cells): 20 ng/ml PMA, 100 μM PV or 2.5 μM IO, 30 minutes. Summed up:
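Adam10/17-/- mEFs were co-transfected (Lipofectamine2000) with ADAM9 E>A plasmid (1.5 µg per 6-well well) and EphB4-AP (1 µg). After a 1 h OptiMEM wash, cells were held in fresh OptiMEM ± stimuli or inhibitor. Times were 30 min for stimuli (pervanadate freshly made from vanadate + H2O2) and 2 h for inhibitors. Readout was colorimetric AP in supernatant/(lysate+supernatant), as fold over untreated cells; mean ± SEM, ≥3 experiments, Dunnett's test.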

Assay [3] deals with ADAM12. The note with it: read-out: Potency (IC50/inhibition constant) ADAM12, cell-based; cited from earlier work.
Assay [4] addresses T2, ADAM10 (Mus musculus, UniProt O35598).
T2 sequence (O35598 215-749): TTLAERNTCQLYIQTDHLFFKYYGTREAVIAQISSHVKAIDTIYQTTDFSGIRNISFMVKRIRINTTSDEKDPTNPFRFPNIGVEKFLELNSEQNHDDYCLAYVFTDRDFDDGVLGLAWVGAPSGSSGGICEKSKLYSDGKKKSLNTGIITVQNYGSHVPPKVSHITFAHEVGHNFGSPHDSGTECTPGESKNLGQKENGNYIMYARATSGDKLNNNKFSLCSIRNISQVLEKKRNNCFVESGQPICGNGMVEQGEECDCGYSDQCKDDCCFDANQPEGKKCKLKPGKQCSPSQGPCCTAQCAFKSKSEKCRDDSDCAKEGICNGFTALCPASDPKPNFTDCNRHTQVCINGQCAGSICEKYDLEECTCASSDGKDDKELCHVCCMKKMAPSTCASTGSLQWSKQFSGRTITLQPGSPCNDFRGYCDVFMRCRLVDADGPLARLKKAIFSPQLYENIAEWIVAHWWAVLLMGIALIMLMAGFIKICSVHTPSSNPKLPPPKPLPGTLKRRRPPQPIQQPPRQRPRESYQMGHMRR
The assay can be described thus: ADAM10-dependent shedding of BTC-AP in wild type mEFs. The note with it: WT mEFs, Supplementary Figure 2. It counts as cell-based. The gist of the method: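 Wild-type mEFs were transiently transfected with AP-tagged betacellulin using Lipofectamine2000. Cells were washed 1 h in OptiMEM, then given fresh OptiMEM with or without test compound for 30 min to 2 h. AP activity was measured colorimetrically in supernatant and lysate from three identical wells. Shedding = supernatant AP / (lysate + supernatant AP).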

Assay [5] concerns recombinant soluble ADAM9. The note with it: cited from earlier work; for Ki: read-out: Ki recombinant soluble ADAM9; for inhibition of recombinantly expressed ADAM9: concentrations up to 200 nM.
In assay [6] the test system is ADAM10. The note with it: cited from earlier work; for IC50: read-out: Potency (IC50/inhibition constant) ADAM10, cell-based.
For assay [7], the system named is ADAM17. The following applies: 1 μM; cited from earlier work.
Assay [8] deals with ADAM15. The following applies: read-out: Potency (IC50/inhibition constant) ADAM15, cell-based; cited from earlier work.

Take pervanadate: the “stimulation of ADAM9-dependent shedding of EphB4-AP” value in assay [1] (Adam10/17−/− mEFs) is given as “not responsive”. Further, in assay [2], the “effect on EphB4-AP shedding in the absence of active A9 (EA9 cells)” value is “had no effect”.
Taken in the same sequence, the figures for `C[C@H](CCC(=O)O)C[C@H](C)C[C@H](C)C(=O)/C=C(\O)[C@H](C)C[C@H](C)C/C=C/[C@@H](C)[C@@H](O)[C@@H](C)[C@@H](O)C[C@@H]1CC[C@@](C)([C@H]2CC[C@@](C)([C@@H](C)O)O2)O1` [ionomycin] were “not responsive” and “had no effect”.
For the molecule `CNC(=O)[C@H](Cc1c[nH]c2ccccc12)NC(=O)[C@@H](CC(=O)NO)CC(C)C` [GM6001], the values for the IC50 in assay [1] and in assay [3] were 720 nM and 5930 nM, respectively. Moreover, the “dose dependence of inhibition of ADAM9-dependent release of EphB4-AP” value (from here on “dose dependence of inhibition … of EphB4-AP”) in assay [1] (Adam10/17−/− mEFs, 2 hours) is on record as “dose-dependent manner”.
On to `CNC(=O)[C@@H](NC(=O)[C@H](CCCc1ccccc1)[C@H](C)N(O)C=O)C(C)(C)C` [GI254023X], for which the “effect on ADAM9-mediated shedding of EphB4-AP” value in assay [1] (concentrations of up to 10 μM, Adam10/17−/− mEFs) is listed as “did not block”. Also, the “effect on ADAM9-dependent processing of EphB4-AP” value in assay [1] (concentrations up to 5 μM) is “did not block”. Also, in assay [4], the “lowest concentration inhibiting shedding of the ADAM10 substrate betacellulin-AP” value was found to be 0.04 µM. The IC50 in assay [5] (read-out: IC50 soluble ADAM9, biochemical assays) was 280 ± 110 nM. In addition, the “block of ADAM10 in cell-based assays” value in assay [6] (1 μM) is given as “blocks ADAM10”. The “block of ADAM17 in cell-based assays” value in assay [7] is listed as “not ADAM17”.
Consider `CNC(=O)[C@H](Cc1ccccc1)NC(=O)[C@H](CC(C)C)[C@H](CSc1cccs1)C(=O)NO` [Batimastat/BB94, Batimastat], for which the IC50 is 50 nM in assay [1] and around 200 nM in assay [6].
A word on the Ki: it is the dissociation constant of the complex between target and ligand, obtained from inhibition or displacement. For `CC(C)C[C@H](CC(=O)NO)C(=O)N[C@H](C(=O)N[C@@H](C)C(=O)NCCN)C(C)(C)C` [TAPI-2], the “dose dependence of inhibition … of EphB4-AP” value in assay [1] (Adam10/17−/− mEFs, 2 hours) is “dose-dependent manner”. Moreover, the Ki in assay [5] (biochemical assays) was 17 nM.
As for `CCCCCCCCCCCCCC(=O)O[C@@H]1[C@@H](C)[C@@]2(O)[C@@H](C=C(CO)C[C@]3(O)C(=O)C(C)=C[C@@H]23)[C@@H]2C(C)(C)[C@]12OC(C)=O` [PMA, phorbol-12 myristate 13-acetate], the “stimulation of ADAM9-dependent shedding of EphB4-AP” value in assay [1] (Adam10/17−/− mEFs) is “did not enhance”. The “effect on EphB4-AP shedding in the absence of active A9 (EA9 cells)” value in assay [2] is reported as “had no effect”.
GW280264X: the “lowest concentration effectively inhibiting ADAM9 activity” value in assay [1] (increasing inhibition between 1 and 10 μM) was 0.5 µM.
The molecule `CNC(=O)[C@@H](NC(=O)[C@H](CC(C)C)[C@H](O)C(=O)NO)C(C)(C)C` [Marimastat] displayed an IC50 in assay [1] of 130 nM. Further, the “dose dependence of inhibition … of EphB4-AP” value in assay [1] (Adam10/17−/− mEFs, 2 hours) was “dose-dependent manner”. In addition, the Ki in assay [5] (biochemical assays) was 274 nM.
Consider “TIMP-1: tissue inhibitor of metalloproteinases 1”, for which, in assay [1] (concentrations up to 20 nM, Adam10/17−/− mEFs, 2 hours), the “effect on ADAM9-dependent increase in EphB4-AP shedding” value is recorded as “not significantly affected; also recorded: did not affect”. Further, the “effect on EphB4 background shedding in EA9 expressing cells” value in assay [2] (up to 20 nM, Adam10/17−/− mEFs, 2 hours) was “no significant effect”. Besides, the “inhibition of recombinantly expressed ADAM9” value in assay [5] is given as “not inhibited”. For the same molecule, the IC50 in assay [6] is below 1 nM.

B1: TIMP-3: tissue inhibitor of metalloproteinases 3 (protein, UniProt P35625 24-211, looked up)
Metalloproteinase inhibitor 3: CTCSPSHPQDAFCNSDIVIRAKVVGKKLVKEGPFGTLVYTIKQMKMYRGFTKMPHVQYIHTEASESLCGLKLEVNKYQYLLTGRVYDGKMYTGLCNFVERWDQLTLSQRKGLNYRYHLGCNCKIKSCYYLPCFVTSKNECLWTDMLSNFGYPGYQSKHYACIRQKGGYCSWYRGWAPPDKSIINATDP
B1: the “reduction of the activity of ADAM9” value in assay [1] (10 nM) is 40-50%; in assay [1] (20 nM) it was 75%. Also, the “effect on ADAM9-dependent EphB4-AP shedding” value is on record as “inhibited ADAM9 partially; also recorded: partially blocked” in assay [1] (10 nM, Adam10/17−/− mEFs, 2 hours) and “strongly” in assay [1] (20 nM, Adam10/17−/− mEFs, 2 hours). For the same molecule, in assay [5], the “inhibition of recombinantly expressed ADAM9” value is listed as “not inhibited”. Moreover, the IC50 in assay [6] was below 1 nM; in assay [8], around 20 nM.
